Source: PubChem BioAssay
APJ ag = activates the human apelin receptor APJ; CHO-K1 APJ PathHunter beta-arrestin, luminescence; 0% DMSO wells, 100% apelin; activation, % at 20 µM; AID 2520; P35414; hit rate 0.11% among 330,000;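 active means activation more than six SD over the plate average, tested at 20 µM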
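Assay system – PathHunter CHO-K1 APJ (AGTRL-1) beta-arrestin reporter cells · Compound – one dose, 20 µM compound, 1% DMSO · Timing – compound 90 min 25 °C, reagent 1 h · Measured by – luminescence from split beta-galactosidase complementation, Galacton Star/Emerald II substrate · Measure – beta-arrestin recruitment to APJ as agonist activity, luminescent signal · Benchmarks – DMSO vs Apelin-13 10 nM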
CXCR6 block = CXCR6 (human) receptor inhibition | CHO-K1 PathHunter CXCR6 beta-arrestin, luminescence | inhibition, % at 20 µM | hit rate 0.36% among 360,000 | AID 602244; in the data active means inhibition above about 34%, passing the limit was not always enough;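 further: antagonist mode with CXCL16 agonist at 10 nM final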
CCR6 antagonist = blocks CCL20-driven beta-arrestin recruitment at human CCR6; P51684; CHO-K1 CCR6 PathHunter beta-arrestin, luminescence, CCL20-stimulated; inhibition, % at 20 µM; hit rate 0.49% among 340,000; AID 493098;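 active means compounds whose inhibition of the agonist-driven luminescence signal at 20 µM reaches about 50%, limit read from the data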;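 further: cells stimulated with CCL20 at 14 nM final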
Target sequence (P51684 whole entry, looked up): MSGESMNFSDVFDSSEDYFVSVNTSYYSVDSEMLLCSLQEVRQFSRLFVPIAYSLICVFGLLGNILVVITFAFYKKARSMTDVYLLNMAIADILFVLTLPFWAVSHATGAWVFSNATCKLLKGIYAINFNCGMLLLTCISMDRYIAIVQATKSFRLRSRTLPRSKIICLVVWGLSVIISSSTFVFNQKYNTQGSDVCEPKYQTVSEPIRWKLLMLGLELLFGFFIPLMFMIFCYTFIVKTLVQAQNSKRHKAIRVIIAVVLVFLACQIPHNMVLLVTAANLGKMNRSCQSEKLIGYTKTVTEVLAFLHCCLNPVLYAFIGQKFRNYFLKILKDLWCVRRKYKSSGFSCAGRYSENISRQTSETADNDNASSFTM
EBI2 antag = blocks human EBI2 receptor beta-arrestin signaling | P32249 | EBI2 beta-arrestin recruitment, luminescence, 7a,25-OHC stimulated | inhibition, % at 5 µM | hit rate 0.81% among 360,000 | AID 651636; in the data active means inhibition above about 38%;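 further: enzyme fragment complementation signal reports receptor beta-arrestin coupling in cells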
APJ antag = APJ receptor antagonism; P35414; CHO-K1 APJ beta-arrestin complementation, luminescence; inhibition, % at 20 µM; hit rate 0.32% among 330,000; AID 2521;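 active means inhibition above about 40% at 20 µM, limit read from the data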;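 further: cells challenged with 10 nM apelin-13 agonist together with compound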
EBI2 antag conf = confirmation of human EBI2 receptor antagonists; shares compounds with EBI2 antag; EBI2 beta-arrestin luminescence, 7a,25-OHC antagonism; inhibition, % at 5 µM; hit rate 29% among 2,400; AID 651997;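 active means inhibition of at least 50%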
EBI2 agonist = EBI2 agonism counter-screen; shares compounds with EBI2 antag; EBI2-expressing cells, agonist mode, luminescence, 60 min; 0% vehicle, 100% 7α,25-dihydroxycholesterol control; activation, % at 5 µM; 2,400 tested, under 10 active; AID 652000;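 active means activation of at least 50%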
bGal counter = beta-galactosidase inhibition counter-screen | purified beta-galactosidase, luminescent Galacton Star, 15 min | inhibition, % at 5 µM | shares compounds with EBI2 antag | hit rate 1% among 2,400;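 active means replicate-average signal at least 3 plate SD below neutral wells, shown as high inhibition, flagging enzyme-inhibiting false positives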;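 further: higher means stronger loss of beta-gal luminescence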
Large screens that a line does not name were inactive (follow-up assays come after a bar, where shown). In the library only some 1.5% were active in any assay of this set; here they are far more common.

O=C(COc1ccc(Cl)cc1)N1CCN(C/C=C/c2ccccc2)CC1	EBI2 antag 96 | EBI2 antag conf 86 | EBI2 agonist inactive | bGal counter inactive
Cc1ccc2[nH]c(C)c(CCNCc3cccnc3)c2c1	none
O=C(COc1ccccc1)N1CCN(C2CCCC2)CC1	none
CCOC(=O)C(c1c(O)c2ccccc2oc1=O)c1c(O)c2ccccc2oc1=O	none (no result: APJ ag, CCR6 antagonist, APJ antag)
Oc1ccc2c3c1OC1c4[nH]c5ccccc5c4C[C@@]4(O)C(C2)N(CC2CC2)CC[C@]314 (some centres undefined)	none
O=C(COc1ccccc1)c1cn(Cc2ccccc2)c2ccccc12	EBI2 antag 46 | EBI2 antag conf inactive | EBI2 agonist inactive | bGal counter inactive
COc1ccc(OCC(=O)N2CCN(C/C=C/c3ccccc3)CC2)cc1	EBI2 antag 93 | EBI2 antag conf 77 | EBI2 agonist inactive | bGal counter inactive
COC(=O)C1=C(c2ccc(OC)c(OC)c2)C[C@@H]2CC[C@H]1N2C(=O)NCCNC(C)=O	none
O=C(COc1ccccc1)N1CCN(C/C=C/c2ccccc2)CC1	EBI2 antag 72 | EBI2 antag conf 60 | EBI2 agonist inactive | bGal counter inactive
Cn1cnc([N+](=O)[O-])c1Sc1ccc([N+](=O)[O-])cc1	none
COc1ccc(OCC(=O)N2CCN(C3CCC(c4ccccc4)CC3)CC2)cc1 (centres undefined)	EBI2 antag 85 | EBI2 antag conf 63 | EBI2 agonist inactive | bGal counter inactive
